We go through 31 compounds from PubChem BioAssay.

Each structure is given as a SMILES string. Calls of active or inactive are those of the source.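 The calls were made as follows, unless noted: active = calcium signal rise above buffer-control mean plus 5 SD in both duplicates, and also a hit in the primary screen; inactive = the rest.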

The first test addresses Short transient receptor potential channel 4 (Mus musculus) (UniProt Q9QUQ5). The test can be described thus: calcium flux activators in TRPC4/5HT1a cells, counter-screen for TRPC4 activator project, cell-based, second counter screen, HEK293 TRPC4/5HT1a, Fluo-4 (AID 434977). The following applies: Fluo-4 calcium flux, at 10 µM; active compounds read high. Background: Calcium flux is commonly read through the fluorescence of an indicator in the cells.
For the compound `Clc1ccc(OCC#CCN2CCCC2)cc1`, the outcome was inactive.
On the same count and under the same terms, for `CN(CCOc1ccc(C=C2C(=O)NC(=O)NC2=O)cc1)c1ccccn1` the value was “inactive”; for `CCN1CC2C3CCC(C)(O3)C2C1` (configuration not stated), “inactive”.
Same read-out and setting: for `CC(C)CNc1c2c(nc3ccccc13)CCC2` the value was “inactive”; for `COC(=O)C1=C(c2cc3ccccc3s2)C[C@@H]2CC[C@H]1N2C(=O)NCCO`, “inactive”; for `Cc1ccc(-c2cc(-c3ccccc3)cc(-c3ccccc3)[n+]2-c2ccccc2)cc1`, “inactive”.
On the same count and under the same terms, the result for `Nc1ccccc1-[n+]1c(-c2ccccc2)cc(-c2ccccc2)cc1-c1ccccc1` reads “inactive”; that for `Clc1ccc2c(c1)C(c1ccccc1Cl)=NCc1nnc(N3CCN(CCOc4ccccc4)CC3)n1-2`, “inactive”.
With `Cc1ccccc1CN1CCNCC1`, the result was inactive.
Take `CN1CCN(Cc2cc(=O)n3ccsc3n2)CC1`: the outcome was inactive.
The same measure, in the same setting: the result for `CCC1=Nc2cc(C(=O)N3CCC4(CC3)OCCO4)ccc2Sc2ccc(Br)cc21` reads “inactive”.
Turning to `CCCCN1C(=O)NC(=O)C2(Cc3c(nc4c(C)cccn4c3=O)N3CCc4ccccc4C32)C1=O` (configuration not stated), the result was inactive.
Still for that read-out and setting: for `C=CCOC(=O)C1=C(C)OC(N)=C(C#N)[C@@]12C(=O)N(CC(N)=O)c1ccccc12` the value was “inactive”; for `FC(F)(F)c1ccc(CN2CCNCC2)cc1`, “inactive”.
The same measure, in the same setting: for `Clc1ccc(N2CCNCC2)nn1` the value was “inactive”.
For the compound `O=[N+]([O-])c1ccc(N2CCNCC2)cc1N1CCCCCC1`, the result was inactive.
Still for that read-out and setting: the result for `C#CCN1C(=O)C2(C(C#N)=C(N)OC(C)=C2C(=O)OCc2ccccc2)c2ccccc21` (configuration not stated) reads “inactive”; that for `Cc1ccc(-c2nc(N(C)C3CCN(C)CC3)c3ccccc3n2)cc1`, “inactive”.
Same read-out and setting: the result for `c1ccc2nc(OCCN3CC3)ccc2c1` reads “inactive”.
For `Cc1cc(OC(C)C(=O)NCc2ccncc2)c2c3c(c(=O)oc2c1)CCCC3` (configuration not stated), the result was inactive.
Same read-out and setting: the result for `CCNCCNc1ccc([N+](=O)[O-])c2cccnc12` reads “inactive”; that for `CN(C)CCn1cnc2ccccc21`, “inactive”; that for `COC(=O)C(O)(c1ccc(NC(=S)NC(=O)c2ccc(Cl)cc2Cl)c(C)c1)C(F)(F)F` (configuration not stated), “inactive”.
On the same count and under the same terms, the result for `COc1ccc(C(=O)C2CN(C)CC2c2ccc(Cl)cc2)cc1` (configuration not stated) reads “inactive”; that for `CC(Cc1ccccc1)NCC(=O)Nc1cc(N(C)C)nc2ccccc12` (configuration not stated), “inactive”; that for `Nc1c([N+](=O)[O-])cc(F)c(N2CCNCC2)c1Br`, “inactive”.
The same measure, in the same setting: the result for `Oc1c(Br)cc(Br)cc1CN1CCN(Cc2ccccc2)CC1` reads “inactive”; that for `CCNc1cc(N2CCNCC2)ccc1[N+](=O)[O-]`, “inactive”.
Consider `CCn1ccnc1CN1CCCC(C(=O)c2cccc(C(F)(F)F)c2)C1` (configuration not stated), for which the result was inactive.
Same read-out and setting: for `CCc1ccc(OCCCN=C(C)c2c(O)n(C)c(=O)n(C)c2=O)cc1` the value was “inactive”.
Still for that read-out and setting: the result for `Cc1cccc(N=Cc2c(O)n(-c3ccccc3C)c(=O)[nH]c2=O)c1` reads “inactive”.

Test system in the next test: not listed separately
The test can be described thus: calcium flux inhibitors in TRPC4/5HT1a cells, confirmation, counter-screen for TRPC4 inhibitor project, cell-based, second counter screen, HEK293 TRPC4/5HT1a, Fluo-4 (AID 434978;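 active = primary screen active whose calcium signal fell more than 3 SD beyond the full-serotonin control mean in both duplicate plates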;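 as to outcome: serotonin given first at submaximal then at maximal dose after compound preincubation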). The following applies: Fluo-4 calcium flux, at 10 µM; inhibition: active compounds read high, serotonin added to trigger calcium flux unless noted; outcome: serotonin added to trigger calcium flux unless noted. In outline: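 System: HEK293 line stably carrying TRPC4 plus 5HT1a receptor. Schedule: 110 s each for compound, submaximal and ECmax serotonin. Technique: kinetic Fluo-4 fluorescence readout of calcium flux. Replication: duplicate plates.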
As for `Clc1ccc(OCC#CCN2CCCC2)cc1`, the outcome was inactive.
For `CN(CCOc1ccc(C=C2C(=O)NC(=O)NC2=O)cc1)c1ccccn1`, the outcome was “inactive [setting not given]”.
On the same count and under the same terms, the result for `CCN1CC2C3CCC(C)(O3)C2C1` (configuration not stated) reads “inactive”.
Same read-out and setting: for `CC(C)CNc1c2c(nc3ccccc13)CCC2` the value was “inactive”; for `COC(=O)C1=C(c2cc3ccccc3s2)C[C@@H]2CC[C@H]1N2C(=O)NCCO`, “inactive”.
The same measure, in the same setting: the result for `Cc1ccc(-c2cc(-c3ccccc3)cc(-c3ccccc3)[n+]2-c2ccccc2)cc1` reads “inactive”; that for `Nc1ccccc1-[n+]1c(-c2ccccc2)cc(-c2ccccc2)cc1-c1ccccc1`, “inactive”.
Regarding `Clc1ccc2c(c1)C(c1ccccc1Cl)=NCc1nnc(N3CCN(CCOc4ccccc4)CC3)n1-2`, the result was inactive.
The same measure, in the same setting: for `Cc1ccccc1CN1CCNCC1` the value was “inactive [setting not given]”; for `CN1CCN(Cc2cc(=O)n3ccsc3n2)CC1`, “inactive”; for `CCC1=Nc2cc(C(=O)N3CCC4(CC3)OCCO4)ccc2Sc2ccc(Br)cc21`, “inactive [setting not given]”.
The same measure, in the same setting: the result for `CCCCN1C(=O)NC(=O)C2(Cc3c(nc4c(C)cccn4c3=O)N3CCc4ccccc4C32)C1=O` (configuration not stated) reads “inactive [setting not given]”; that for `C=CCOC(=O)C1=C(C)OC(N)=C(C#N)[C@@]12C(=O)N(CC(N)=O)c1ccccc12`, “inactive”.
On the same count and under the same terms, for `FC(F)(F)c1ccc(CN2CCNCC2)cc1` the value was “inactive [setting not given]”; for `Clc1ccc(N2CCNCC2)nn1`, “inactive”.
For the compound `O=[N+]([O-])c1ccc(N2CCNCC2)cc1N1CCCCCC1`, the result was inactive.
As for `C#CCN1C(=O)C2(C(C#N)=C(N)OC(C)=C2C(=O)OCc2ccccc2)c2ccccc21` (configuration not stated), the outcome was inactive.
`Cc1ccc(-c2nc(N(C)C3CCN(C)CC3)c3ccccc3n2)cc1`: the result was inactive.
Same read-out and setting: for `c1ccc2nc(OCCN3CC3)ccc2c1` the value was “inactive”; for `Cc1cc(OC(C)C(=O)NCc2ccncc2)c2c3c(c(=O)oc2c1)CCCC3` (configuration not stated), “inactive”; for `CCNCCNc1ccc([N+](=O)[O-])c2cccnc12`, “inactive”.
Consider `CN(C)CCn1cnc2ccccc21`, for which the outcome was inactive.
On the same count and under the same terms, for `COC(=O)C(O)(c1ccc(NC(=S)NC(=O)c2ccc(Cl)cc2Cl)c(C)c1)C(F)(F)F` (configuration not stated) the value was “inactive”; for `COc1ccc(C(=O)C2CN(C)CC2c2ccc(Cl)cc2)cc1` (configuration not stated), “inactive”.
`CC(Cc1ccccc1)NCC(=O)Nc1cc(N(C)C)nc2ccccc12` (configuration not stated): the inhibition was 46% (active).
Take `Nc1c([N+](=O)[O-])cc(F)c(N2CCNCC2)c1Br`: the outcome was inactive.
`Oc1c(Br)cc(Br)cc1CN1CCN(Cc2ccccc2)CC1`: the outcome is “inactive [setting not given]”.
Still for that read-out and setting: for `CCNc1cc(N2CCNCC2)ccc1[N+](=O)[O-]` the value was “inactive”; for `CCn1ccnc1CN1CCCC(C(=O)c2cccc(C(F)(F)F)c2)C1` (configuration not stated), “inactive”.
As to `CCc1ccc(OCCCN=C(C)c2c(O)n(C)c(=O)n(C)c2=O)cc1`, the outcome is “inactive [setting not given]”.
In the case of `Cc1cccc(N=Cc2c(O)n(-c3ccccc3C)c(=O)[nH]c2=O)c1`, the outcome was “inactive [setting not given]”.

For orientation: inhibition means the percentage by which the read-out fell short of the control.
